Test results: ChEMBL document CHEMBL1156239, “Synthesis, anticonvulsant and antimicrobial activities of some new 2-acetylnaphthalene derivatives” (Bioorg Med Chem, 2010)
Values after ≈ are worked out from the molar mass of the structure shown. Active and inactive are the calls of the source. No cut-off for these calls is given here.

Legend:
[1] = tested on: Escherichia coli; assay: Antibacterial activity against Escherichia coli ATCC 25922 after 24 hrs by broth microdilution method; assay type: functional; conditions: ATCC 25922, 24 h
In short: (§1)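 Broth microdilution in Mueller Hinton broth; compound stocks in DMSO, diluted into test medium. Plates incubated at 35 °C and read visually after 24 h. MIC taken as lowest concentration preventing visible growth. Ampicillin reference.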

[2] = Therapeutic index, ratio of TD50 for Sprague-Dawley rat to ED50 for Sprague-Dawley rat
In short: (§2)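 Ratio of TD50 to ED50, both from ip dosing at the time of peak effect, with groups of at least 8 per dose and Finney probit analysis. […] Toxicity was read by rotarod in mice and by positional sense, gait and stance in rats.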

[3] = tested on: Rattus norvegicus; assay: Neurotoxicity in Sprague-Dawley rat at 30 mg/kg, ip after 0.25 hrs by rotarod test; assay type: toxicity, organism-based; parameters: dose 30 mg/kg, route intraperitoneal; conditions: in vivo
[4] = tested on: Rattus norvegicus; assay: Neurotoxicity in Sprague-Dawley rat at 30 mg/kg, po after 4 hrs by rotarod test; assay type: toxicity, organism-based; parameters: dose 30 mg/kg, route oral; conditions: in vivo
[5] = tested on: Rattus norvegicus; assay: Neurotoxicity in Sprague-Dawley rat at 30 mg/kg, ip after 4 hrs by rotarod test; assay type: toxicity, organism-based; parameters: dose 30 mg/kg, route intraperitoneal; conditions: in vivo
[6] = tested on: Pichia kudriavzevii; assay: Antifungal activity against Candida krusei ATCC 6258 after 48 hrs by broth microdilution method; assay type: functional; conditions: ATCC 6258, 48 h
[7] = tested on: Mus musculus; assay: Anticonvulsant activity in ip dosed CF1 mouse assessed as inhibition of maximal electroshock-induced seizures after 0.5 hrs; assay type: functional
[8] = tested on: Mus musculus; assay: Neurotoxicity in CF1 mouse assessed as time to peak effect for ability to grasp rotarod at 150 mg/kg, ip by rotarod test; assay type: toxicity, organism-based; parameters: dose 150 mg/kg, route intraperitoneal; conditions: in vivo
[9] = tested on: Rattus norvegicus; assay: Neurotoxicity in ip dosed Sprague-Dawley rat after 0.5 hrs by rotarod test; assay type: toxicity, organism-based; conditions: in vivo
[10] = Therapeutic index, ratio of TD50 for CF1 mouse to ED50 for CF1 mouse; in short: as §2
[11] = tested on: Rattus norvegicus; assay: Anticonvulsant activity in Sprague-Dawley rat assessed as inhibition of maximal electroshock-induced seizures at 30 mg/kg, ip; assay type: functional, organism-based; parameters: dose 30 mg/kg
[12] = tested on: Rattus norvegicus; assay: Anticonvulsant activity in rat assessed as inhibition of hippocampal kindle-stimulated seizures at 300 mg/kg, ip; assay type: functional, organism-based; parameters: dose 300 mg/kg; conditions: Hippocampus
In short: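 Hippocampal kindled rat model; single animal given 300 mg/kg ip.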

[13] = tested on: Rattus norvegicus; assay: Neurotoxicity in Sprague-Dawley rat at 30 mg/kg, ip after 1 hr by rotarod test; assay type: toxicity, organism-based; parameters: dose 30 mg/kg, route intraperitoneal; conditions: in vivo
[14] = tested on: Rattus norvegicus; assay: Neurotoxicity in Sprague-Dawley rat assessed as time to peak effect at 75 mg/kg, ip by rotarod test; assay type: toxicity, organism-based; parameters: dose 75 mg/kg, route intraperitoneal; conditions: in vivo
[15] = tested on: Mus musculus; assay: Anticonvulsant activity in CF1 mouse assessed as time to peak effect for inhibition of maximal electroshock-induced seizures at 35 mg/kg, ip after 2 hrs; assay type: functional, organism-based; parameters: dose 35 mg/kg
[16] = tested on: Mus musculus; assay: Neurotoxicity in CF1 mouse assessed as ability to grasp rotarod at 300 mg/kg, ip after 0.5 hrs by rotarod test; assay type: toxicity, organism-based; parameters: dose 300 mg/kg, route intraperitoneal; conditions: in vivo
In short: (§3)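 Male albino CF#1 mice (18–25.5 g) dosed ip with compound suspended in 0.5% methylcellulose, 0.5 h or 4 h before testing; neurotoxicity assessed by rotarod, scored as number toxic/number tested.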

[17] = tested on: Mus musculus; assay: Anticonvulsant activity in CF1 mouse assessed as inhibition of maximal electroshock-induced seizures at 30 mg/kg, ip after 0.5 hrs; assay type: functional, organism-based; parameters: dose 30 mg/kg
In short: (§4)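 Male albino CF#1 mice (18–25.5 g), compound suspended in 0.5% methylcellulose, given ip 0.5 h or 4 h before test. Eyes treated with 0.5% tetracaine HCl in saline; corneal-type MES at 60 Hz, 50 mA for 0.2 s; protection scored as animals protected/tested.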

[18] = tested on: Mus musculus; assay: Anticonvulsant activity in CF1 mouse assessed as inhibition of maximal electroshock-induced seizures at 300 mg/kg, ip after 4 hrs; assay type: functional, organism-based; parameters: dose 300 mg/kg; in short: as §4
[19] = tested on: Rattus norvegicus; assay: Neurotoxicity in Sprague-Dawley rat at 30 mg/kg, po after 2 hrs by rotarod test; assay type: toxicity, organism-based; parameters: dose 30 mg/kg, route oral; conditions: in vivo
[20] = tested on: Mus musculus; assay: Anticonvulsant activity in CF1 mouse assessed as inhibition of maximal electroshock-induced seizures at 100 mg/kg, ip after 0.5 hrs; assay type: functional, organism-based; parameters: dose 100 mg/kg; in short: as §4
[21] = tested on: Mus musculus; assay: Neurotoxicity in CF1 mouse at 30 mg/kg, ip after 0.5 hrs by rotarod test; assay type: toxicity, organism-based; parameters: dose 30 mg/kg, route intraperitoneal; conditions: in vivo; in short: as §3
[22] = tested on: Staphylococcus aureus; assay: Antibacterial activity against Staphylococcus aureus ATCC 25923 after 24 hrs by broth microdilution method; assay type: functional; conditions: ATCC 25923, 24 h; in short: as §1
[23] = tested on: Rattus norvegicus; assay: Neurotoxicity in Sprague-Dawley rat assessed as time to peak effect at 10 to 30 mg/kg, ip after 0.25 to 4 hrs by rotarod test; assay type: toxicity, organism-based; parameters: route intraperitoneal; conditions: in vivo
[24] = tested on: Mus musculus; assay: Neurotoxicity in CF1 mouse assessed as mortality at 300 mg/kg, ip after 4 hrs by rotarod test; assay type: toxicity, organism-based; parameters: dose 300 mg/kg, route intraperitoneal; conditions: in vivo
In short: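 Male albino CF#1 mice (18–25.5 g), free access to food and water except during testing, under NINDS Anticonvulsant Screening Program procedures. Compounds were suspended in 0.5% methylcellulose and given ip. Neurotoxicity was scored by rotarod 0.5 h and 4 h after dosing, at screening doses of 30, 100 or 300 mg/kg. Results are reported as affected/tested animals.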

[25] = tested on: Mus musculus; assay: Neurotoxicity in CF1 mouse at 100 mg/kg, ip after 0.5 hrs by rotarod test; assay type: toxicity, organism-based; parameters: dose 100 mg/kg, route intraperitoneal; conditions: in vivo; in short: as §3
[26] = Neurotoxicity in ip dosed CF1 mouse after 0.25 hrs by rotarod test; assay type: toxicity, organism-based; conditions: in vivo
In short: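 TD50 was determined at the time of peak effect in male albino animals. Compound was suspended in 0.5% methylcellulose and given ip. Neurotoxicity was read by rotarod in CF#1 mice and by positional sense, gait and stance in Sprague-Dawley rats. Groups of at least 8 received graded doses spanning 0–100% toxicity.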

[27] = tested on: Rattus norvegicus; assay: Anticonvulsant activity in ip dosed Sprague-Dawley rat assessed as inhibition of maximal electroshock-induced seizures after 0.5 hrs; assay type: functional
[28] = tested on: Mus musculus; assay: Neurotoxicity in CF1 mouse assessed as hyperactivity at 300 mg/kg, ip after 0.5 hrs by rotarod test; assay type: toxicity, organism-based; parameters: dose 300 mg/kg, route intraperitoneal; conditions: in vivo
[29] = tested on: Enterococcus faecalis; assay: Antibacterial activity against Enterococcus faecalis ATCC 29212 after 24 hrs by broth microdilution method; assay type: functional; conditions: ATCC 29212, 24 h; in short: as §1
[30] = tested on: Mus musculus; assay: Neurotoxicity in CF1 mouse assessed as time to peak effect at 150 mg/kg, ip after 1 to 2 hrs by rotarod test; assay type: toxicity, organism-based; parameters: dose 150 mg/kg, route intraperitoneal; conditions: in vivo
[31] = tested on: Mus musculus; assay: Anticonvulsant activity in CF1 mouse assessed as time to peak effect for inhibition of maximal electroshock-induced seizures at 23 mg/kg, ip after 1 hr; assay type: functional, organism-based; parameters: dose 23 mg/kg
[32] = tested on: Mus musculus; assay: Neurotoxicity in CF1 mouse at 100 mg/kg, ip after 4 hrs by rotarod test; assay type: toxicity, organism-based; parameters: dose 100 mg/kg, route intraperitoneal; conditions: in vivo; in short: as §3
[33] = tested on: Rattus norvegicus; assay: Anticonvulsant activity in Sprague-Dawley rat assessed as inhibition of maximal electroshock-induced seizures at 30 mg/kg, po after 0.25 hrs; assay type: functional, organism-based; parameters: dose 30 mg/kg
In short: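 Male albino Sprague-Dawley rats (105–130 g) given a single oral 30 mg/kg dose suspended in 0.5% methylcellulose; MES (60 Hz, 150 mA, 0.2 s, tetracaine-anesthetized eyes) at 0.25, 0.5, 1, 2 and 4 h; 4 rats per time point; scored protected/tested.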

[34] = tested on: Rattus norvegicus; assay: Neurotoxicity in Sprague-Dawley rat at 30 mg/kg, ip after 0.5 hrs by rotarod test; assay type: toxicity, organism-based; parameters: dose 30 mg/kg, route intraperitoneal; conditions: in vivo
[35] = tested on: Rattus norvegicus; assay: Anticonvulsant activity in Sprague-Dawley rat assessed as time to peak effect for inhibition of maximal electroshock-induced seizures at 30 mg/kg, ip; assay type: functional; conditions: route intraperitoneal
[36] = tested on: Rattus norvegicus; assay: Neurotoxicity in Sprague-Dawley rat at 30 mg/kg, po after 1 hr by rotarod test; assay type: toxicity, organism-based; parameters: dose 30 mg/kg, route oral; conditions: in vivo
[37] = tested on: Mus musculus; assay: Anticonvulsant activity in CF1 mouse assessed as time to peak effect for inhibition of maximal electroshock-induced seizures at 70 mg/kg, ip after 4 hrs; assay type: functional, organism-based; parameters: dose 70 mg/kg

In the case of `CC(C)CC(=O)OC(Cn1ccnc1)c1ccc2ccccc2c1` (configuration not stated), the MIC [1] is reported as over 1020 µg/mL, the selectivity ratio [2] is reported as 2.76 and the Activity [3] is reported as “Non-toxic”. For the same compound, the Activity [4] was “Non-toxic”, the Activity [5] was “Non-toxic” and the MIC [6] was 128 µg/mL (≈ 397 µM). The ED50 [7] was 38.5 mg/kg, the Time [8] was 0.25 h and the ED50 [9] was 56.36 mg/kg. The selectivity ratio [10] was 3.22, the inhibition [11] was “Active” and the inhibition [12] was “inactive”. For the same compound, the Activity [13] was “Non-toxic”, the Time [14] was 0.5 h and the Activity [15] was “inactive”. The Activity [16] was “Toxic”, the inhibition [17] was “inactive” and the inhibition [18] was “Active”. The Activity [19] was “Non-toxic”, the inhibition [20] was “Active” and the Activity [21] was “Non-toxic”. For the same compound, the MIC [22] was 8 µg/mL (≈ 24.8 µM), the Activity [23] was “Non-toxic” and the Activity [24] was “Toxic”. The Activity [25] was “Non-toxic”, the TD50 at 0.25 h [26] was 124 mg/kg and the ED50 [27] was 20.4 mg/kg. The Activity [28] was “Toxic”, the MIC [29] was 64 µg/mL (≈ 199 µM) and the Activity [30] was “Not Active”. For the same compound, the Activity [31] was “inactive”, the Activity [32] was “Non-toxic” and the inhibition [33] was “inactive”. For the same compound, the Activity [34] was “Non-toxic”, the Time [35] was 0.5 h and the Activity [36] was “Non-toxic”. For the same compound, the Activity [37] was “inactive”.
